What was measured:
PBL [1] = test: Percent inhibition of interleukin-5 production in human whole blood assay after 10e-6 M treatment; type: functional
PBL [2] = test: Percent inhibition of interleukin-5 production in human whole blood assay after 10e-7 M treatment; type: functional
[3] = Percent conversion of compound in human liver fraction after 60 min of administration; type: ADME, tissue-based; conditions: read-out: Conversion
Outline: (§1)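 Test compound at 10^-6 M incubated at 37 °C in phosphate buffered saline with human liver S9 (10 µg protein/ml) or human lung S9 (50 µg protein/ml); samples taken at 0, 15 and 60 min; parent compound quantified by LC-MS/MS using MRM transition of parent to daughter ion; percent converted after 60 min.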

[4] = Percent conversion of compound in human lung S9 fraction after 60 min of administration; type: ADME; conditions: read-out: Conversion; outline: as §1

Structure (SMILES)	Inhibition (PBL [1]) [%]	Inhibition (PBL [2]) [%]	metabolised at 1 h [3] [%]	metabolised at 1 h [4] [%]
CC(C)(c1nc(-c2ccccc2)c(C(=O)OCCc2ccccc2)s1)c1c(Cl)cc(-n2ncc(=O)[nH]c2=O)cc1Cl	88	62	94	24
COC(=O)c1sc(C(C)(C)c2c(Cl)cc(-n3ncc(=O)[nH]c3=O)cc2Cl)nc1-c1ccccc1	93	84	49	47
CC(C)=CCOC(=O)c1sc(C(C)(C)c2c(Cl)cc(-n3ncc(=O)[nH]c3=O)cc2Cl)nc1-c1ccccc1	73	55	65	6
CC(C)(C)OC(=O)c1sc(C(C)(C)c2c(Cl)cc(-n3ncc(=O)[nH]c3=O)cc2Cl)nc1-c1ccccc1	89	79	7	0
CCCOC(=O)c1sc(C(C)(C)c2c(Cl)cc(-n3ncc(=O)[nH]c3=O)cc2Cl)nc1-c1ccccc1	96	69	68	23
CC(C)(c1nc(-c2ccccc2)c(C(=O)OCCCO)s1)c1c(Cl)cc(-n2ncc(=O)[nH]c2=O)cc1Cl	83	58	76	8
CCCCCOC(=O)c1sc(C(C)(C)c2c(Cl)cc(-n3ncc(=O)[nH]c3=O)cc2Cl)nc1-c1ccccc1	91	54	72	32
CCCCOC(=O)c1sc(C(C)(C)c2c(Cl)cc(-n3ncc(=O)[nH]c3=O)cc2Cl)nc1-c1ccccc1	88	51	86	18
CC(C)OC(=O)c1sc(C(C)(C)c2c(Cl)cc(-n3ncc(=O)[nH]c3=O)cc2Cl)nc1-c1ccccc1	94	85	10	1
CC(C)(c1nc(-c2ccccc2)c(C(=O)OCCO)s1)c1c(Cl)cc(-n2ncc(=O)[nH]c2=O)cc1Cl	93	66	1	0
CC(C)COC(=O)c1sc(C(C)(C)c2c(Cl)cc(-n3ncc(=O)[nH]c3=O)cc2Cl)nc1-c1ccccc1	90	56	80	27
CC(C)(c1nc(-c2ccccc2)c(C(=O)OCC(F)(F)F)s1)c1c(Cl)cc(-n2ncc(=O)[nH]c2=O)cc1Cl	92	75	38	36
CC(C)(c1nc(-c2ccccc2)c(C(=O)OCCOc2ccccc2)s1)c1c(Cl)cc(-n2ncc(=O)[nH]c2=O)cc1Cl	83	70	73	21
CCOC(=O)c1sc(C(C)(C)c2c(Cl)cc(-n3ncc(=O)[nH]c3=O)cc2Cl)nc1-c1ccccc1	94	67	29	17
C=CCOC(=O)c1sc(C(C)(C)c2c(Cl)cc(-n3ncc(=O)[nH]c3=O)cc2Cl)nc1-c1ccccc1	96	69	68	23
CC(C)(c1nc(-c2ccccc2)c(C(=O)OCC#N)s1)c1c(Cl)cc(-n2ncc(=O)[nH]c2=O)cc1Cl	91	74	61	34
CC(=O)COC(=O)c1sc(C(C)(C)c2c(Cl)cc(-n3ncc(=O)[nH]c3=O)cc2Cl)nc1-c1ccccc1	85	57	64	19
CC#CCOC(=O)c1sc(C(C)(C)c2c(Cl)cc(-n3ncc(=O)[nH]c3=O)cc2Cl)nc1-c1ccccc1	100	96	1	3
CC(C)(c1nc(-c2ccccc2)c(C(=O)OCC2CC2)s1)c1c(Cl)cc(-n2ncc(=O)[nH]c2=O)cc1Cl	92	56	87	27
CC(C)(c1nc(-c2ccccc2)c(C(=O)O)s1)c1c(Cl)cc(-n2ncc(=O)[nH]c2=O)cc1Cl	0	0	0	0
C#CCOC(=O)c1sc(C(C)(C)c2c(Cl)cc(-n3ncc(=O)[nH]c3=O)cc2Cl)nc1-c1ccccc1	90	87	55	20
